Laboratory results published in BindingDB's records for doi:10.1021/jm4003654 (Xavier University of Louisiana, 2013).

Tests used:
[1] = biological target: Cytochrome P450 2B1 (Rattus norvegicus) (UniProt P00176); assay: Inhibition of CYP2B1 (rat)-mediated depentylation of resorufin pentyl ether after 5 mins by spectrofluorimetric analysis
CYP2A6 = biological target: T1, CYP2A6 (Homo sapiens, UniProt P11509); assay: Inhibition of CYP2A6 (unknown origin)-mediated coumarin 7-hydroxylation after 5 mins by spectrofluorimetric analysis; details: probe coumarin (7-hydroxylation)
T1 sequence (P11509 whole entry): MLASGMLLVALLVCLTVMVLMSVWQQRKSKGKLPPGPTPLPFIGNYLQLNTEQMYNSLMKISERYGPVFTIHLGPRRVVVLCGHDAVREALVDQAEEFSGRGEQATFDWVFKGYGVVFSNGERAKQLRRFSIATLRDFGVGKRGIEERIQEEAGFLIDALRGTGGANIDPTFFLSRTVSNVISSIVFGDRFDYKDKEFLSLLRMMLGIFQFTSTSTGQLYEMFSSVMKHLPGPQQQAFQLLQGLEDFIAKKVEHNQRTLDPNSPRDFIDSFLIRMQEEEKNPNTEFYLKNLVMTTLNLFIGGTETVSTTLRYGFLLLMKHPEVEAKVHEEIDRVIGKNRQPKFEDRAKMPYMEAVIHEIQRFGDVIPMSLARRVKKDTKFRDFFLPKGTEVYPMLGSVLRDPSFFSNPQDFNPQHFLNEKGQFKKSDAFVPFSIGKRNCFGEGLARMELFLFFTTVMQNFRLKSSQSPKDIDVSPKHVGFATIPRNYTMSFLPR
Procedure, shortened: (§1)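 Microsomal P450 (final 5 nM) in 0.1 M potassium phosphate pH 7.6 with MgCl2; resorufin ether or coumarin substrate final 5 μM from DMSO stock; inhibitor added in DMSO, DMSO alone for controls. Reaction started with NADPH regenerating system (NADP+, glucose 6-phosphate, G6P dehydrogenase) at 37 °C; product formation followed fluorimetrically as progress curves.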

Cytochrome P450 1A1 = biological target: T2, Cytochrome P450 1A1 (Homo sapiens, UniProt P04798); assay: Inhibition of CYP1A1 (unknown origin)-mediated deethylation of resorufin ethyl ether after 5 mins by spectrofluorimetric analysis
T2 sequence (P04798 whole entry): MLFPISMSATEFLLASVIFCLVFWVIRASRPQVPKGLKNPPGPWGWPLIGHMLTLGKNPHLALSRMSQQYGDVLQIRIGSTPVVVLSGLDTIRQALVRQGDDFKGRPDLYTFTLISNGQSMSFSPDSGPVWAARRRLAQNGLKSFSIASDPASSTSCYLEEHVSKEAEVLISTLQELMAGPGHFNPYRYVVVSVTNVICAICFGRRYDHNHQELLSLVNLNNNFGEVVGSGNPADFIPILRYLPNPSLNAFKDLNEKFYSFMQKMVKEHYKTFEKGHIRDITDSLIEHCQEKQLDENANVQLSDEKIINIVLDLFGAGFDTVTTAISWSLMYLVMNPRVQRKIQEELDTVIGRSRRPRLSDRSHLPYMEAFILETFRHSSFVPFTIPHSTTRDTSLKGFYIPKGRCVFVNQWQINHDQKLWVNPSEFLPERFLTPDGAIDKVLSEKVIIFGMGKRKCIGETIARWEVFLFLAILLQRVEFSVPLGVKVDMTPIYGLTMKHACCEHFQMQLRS
Procedure, shortened: as §1

Chain of Cytochrome P450 2B1 (Rattus norvegicus) (P00176 whole entry, looked up): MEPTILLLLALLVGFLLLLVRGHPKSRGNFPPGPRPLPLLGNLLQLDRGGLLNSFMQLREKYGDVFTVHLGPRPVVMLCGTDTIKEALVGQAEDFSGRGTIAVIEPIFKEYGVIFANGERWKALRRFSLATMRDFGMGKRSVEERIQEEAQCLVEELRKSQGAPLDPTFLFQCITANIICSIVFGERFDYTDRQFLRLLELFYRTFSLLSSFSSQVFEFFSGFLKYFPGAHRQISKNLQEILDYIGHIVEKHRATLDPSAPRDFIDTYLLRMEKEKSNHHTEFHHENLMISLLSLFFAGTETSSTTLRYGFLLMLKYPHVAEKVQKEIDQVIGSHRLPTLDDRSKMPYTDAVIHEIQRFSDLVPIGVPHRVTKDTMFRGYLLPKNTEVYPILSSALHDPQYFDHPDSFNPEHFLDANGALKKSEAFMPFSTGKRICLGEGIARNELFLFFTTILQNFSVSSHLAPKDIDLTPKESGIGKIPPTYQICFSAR

| Compound | IC50 [1] [µM] | IC50 at 5 min (CYP2A6) [µM] | IC50 (Cytochrome P450 1A1) [µM] |
| --- | --- | --- | --- |
| O=c1cccc2oc(-c3ccc4c(c3)OCC=C4)cc(O)c1-2 | > 25 | > 25 | – |
| O=c1cccc2oc(-c3cccc4c3C=CCO4)cc(O)c1-2 | > 25 | > 25 | – |
| O=c1cc(-c2ccccc2)oc2cccc(O)c12 [5-Hydroxy-2-phenyl-chromen-4-one] | – | – | 4.03 |

Continued, values first:

| IC50 [1] [µM] | IC50 at 5 min (CYP2A6) [µM] | IC50 (Cytochrome P450 1A1) [µM] | Compound |
| --- | --- | --- | --- |
| > 25 | > 25 | – | O=c1cccc2oc(-c3ccc4c(c3)C=CCO4)cc(O)c1-2 |
| > 25 | > 25 | – | C#CCOc1ccc(-c2cc(O)c3c(=O)cccc-3o2)cc1 |
| 4.08 | > 25 | – | C#CCOc1cccc(-c2cc(O)c3c(=O)cccc-3o2)c1 |
